Screening results: PubChem BioAssay, The Scripps Research Institute Molecular Screening Center
Most compounds without a hit are left out; they make up all but 4.6% or so of the library.
GPR7 antagonist: blocks human GPR7 receptor signaling | GPR7-expressing cells, fluorescence antagonist assay | inhibition, % at 4.4 µM | hit rate 1.1% among 290,000 | AID 1861; in the data active = inhibition above about 16%, passing the limit was not always enough;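 also: cells stimulated with the agonist NPW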
OX1R antag-1: human HCRTR1 antagonism; CHO/OX1R cells, Fluo-8 calcium fluorescence, orexin A; inhibition, % at 5 µM; hit rate 0.43% among 330,000; AID 434989;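 active = inhibition above its plate's threshold, mean inhibition of all tested compounds on the plate plus 3 SD, cut at about 37% in these data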
Target sequence (O43613 whole entry, looked up): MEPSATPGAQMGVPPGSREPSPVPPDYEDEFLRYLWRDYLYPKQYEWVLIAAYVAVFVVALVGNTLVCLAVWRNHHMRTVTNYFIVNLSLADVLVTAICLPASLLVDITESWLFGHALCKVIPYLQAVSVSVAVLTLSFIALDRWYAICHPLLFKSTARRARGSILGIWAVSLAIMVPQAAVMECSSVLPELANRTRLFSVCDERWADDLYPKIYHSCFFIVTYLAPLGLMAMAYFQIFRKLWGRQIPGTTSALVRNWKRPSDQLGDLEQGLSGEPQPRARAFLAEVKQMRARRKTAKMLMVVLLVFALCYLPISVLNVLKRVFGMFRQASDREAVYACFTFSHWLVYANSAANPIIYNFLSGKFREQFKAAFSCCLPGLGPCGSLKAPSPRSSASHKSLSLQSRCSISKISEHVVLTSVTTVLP
OX1R antag-2: OX1R (human) antagonism; O43613; OX1R-expressing cells, FRET antagonist read-out; inhibition, % at 6.6 µM; hit rate 1.8% among 330,000; in the data active = inhibition mostly above about 38%, no sharp cut-off; inactive = mostly below about 40%
TAAR1 ag: human TAAR1 agonism; CHO RD-HGA16 TAAR1, Fluo-8 calcium fluorescence; vehicle wells 0%, saturating PEA agonist 100%; activation, % at 3 µM; hit rate 0.99% among 360,000;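 active = activation above the mean activation of all test compounds in the run plus 3 SD, cut at about 38% in these data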
Target sequence (Q96RJ0 whole entry, looked up): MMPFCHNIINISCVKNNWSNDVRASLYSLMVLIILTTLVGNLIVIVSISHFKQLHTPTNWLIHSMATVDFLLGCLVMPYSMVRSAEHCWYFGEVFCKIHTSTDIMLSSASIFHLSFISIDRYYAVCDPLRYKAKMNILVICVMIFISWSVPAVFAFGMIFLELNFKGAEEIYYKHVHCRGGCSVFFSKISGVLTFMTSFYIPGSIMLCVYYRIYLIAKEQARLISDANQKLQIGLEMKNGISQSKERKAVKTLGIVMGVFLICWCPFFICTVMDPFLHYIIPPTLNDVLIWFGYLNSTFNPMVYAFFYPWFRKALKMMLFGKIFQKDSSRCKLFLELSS
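Assay system – CHO-derived RD-HGA16 cells with stable Gα16 and human TAAR1 · Compound dosing – one-point dosing at 3 µM (nominal) · Incubation – 17-24 h seeding, 75 min 37 °C dye, 30 min RT · Measured by – kinetic Fluo-8 calcium fluorescence · Control set – DMSO vehicle as 0%, PEA at EC100 as 100% · Repeats – single well for each compound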
TAAR1 antag: antagonists of human TAAR1 | Q96RJ0 | CHO RD-HGA16 TAAR1, Fluo-8 calcium fluorescence, antagonist | inhibition, % at 3 µM | hit rate 1.5% among 360,000 | AID 624466;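 active = inhibition above a per-plate cutoff, the mean inhibition of test compounds on that plate plus 3 SD, cut at about 49% in these data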
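Assay system: CHO-derived RD-HGA16 cells stably expressing human TAAR1 plus Gα16. Timing: 140 s kinetic read after compound, 140 s after agonist. Technique: kinetic Fluo-8 calcium fluorescence measurement. Measure: % inhibition of agonist calcium response.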
CHO parental Ca: signal in parental CHO cells, OX1R antagonist counter-screen; hit rate 0.63% among 330,000; parental CHO-K1, ATP-induced calcium, Fluo-8 fluorescence; inhibition, % at 5.6 µM; AID 463079;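 active = inhibition above that plate's mean sample inhibition plus 3 SD, cut at about 26% in these data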
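Material – parental CHO cells · Reagent – ATP stimulus · Compound – single nominal dose of 5.6 µM per compound · Detection – Fluo-8 fluorescence · Read-out basis – percent inhibition of calcium signal · Controls – ATP-challenged DMSO wells low, unchallenged DMSO wells high · Repeats – no replicates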
OX1R HTRF conf: OX1R (human) antagonism, HTRF confirmed. shares compounds with OX1R antag-2. OX1R-expressing cells, HTRF antagonist assay. inhibition, % at 6.6 µM. hit rate 49% among 1,800; in the data active = inhibition above about 55%;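 also: CHO cells expressing OX1R stimulated with orexin A at about EC80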
CHO-K1 HTRF: signal in parental CHO-K1 cells, OX1R antagonist counter-screen; shares compounds with OX1R antag-2; HTRF counterscreen; inhibition, % at 6.6 µM; hit rate 48% among 1,800; AID 493232; in the data active = inhibition above about 17%
Large screens that a line does not name were inactive (follow-up assays come after a bar, where shown).

N#Cc1cc2[nH]c3ccccc3c2[n+](-c2ccc([N+](=O)[O-])cc2)c1N	OX1R antag-2 124 | OX1R HTRF conf inactive | CHO-K1 HTRF 38
C=CCNC(=O)c1ccc2c(c1)S(=O)(=O)c1ccccc1C2=O	OX1R antag-2 126 (no result: GPR7 antagonist) | OX1R HTRF conf 58 | CHO-K1 HTRF 58
CC(C)(CO)N=C1NS(=O)(=O)c2cc([N+](=O)[O-])ccc21	OX1R antag-2 99 | OX1R HTRF conf 56 | CHO-K1 HTRF 63
COc1cccc(C(C(=O)NCc2ccccc2)N2CCN(c3cccc(C)c3C)CC2)c1OC (configuration not stated)	none (no result: GPR7 antagonist, OX1R antag-1, OX1R antag-2, CHO parental Ca)
CCCCn1c(N)c(N(CC)C(=O)c2ccc(Cl)c(Cl)c2)c(=O)[nH]c1=O	none
O=C(Nc1ccc(OCC(F)(F)C(F)F)c(C(F)(F)F)c1)c1ccccc1	none
CCC(C)CN1C(=O)CN(S(C)(=O)=O)CC1(C)C(=O)NCc1ccccc1 (configuration not stated)	none (no result: GPR7 antagonist, OX1R antag-1, OX1R antag-2, CHO parental Ca)
COc1ccc(C(C(=O)NC2CCCCC2)N2CCC3(CC2)OCCO3)cc1 (configuration not stated)	OX1R antag-2 89 | OX1R HTRF conf inactive | CHO-K1 HTRF inactive
C#CC[N+](C)(C)CCCCCCCCCC	none
Cc1cc(C(=O)NC(CC(C)C)C(=O)O)cc(C)c1[N+](=O)[O-] (configuration not stated)	none
CSc1nnc2c(n1)OC(C)=Nc1ccccc1-2	OX1R antag-2 79 | OX1R HTRF conf 60 | CHO-K1 HTRF 101
Cc1ccc2nc(-c3ccc(F)cc3)c(Cc3cccc(F)c3)n2c1	none (no result: GPR7 antagonist, OX1R antag-1, OX1R antag-2, CHO parental Ca)
CC(=O)N(C(C)=O)N1C(=O)c2cccc3c(N4CCOCC4)ccc(c23)C1=O	OX1R antag-2 119 | OX1R HTRF conf inactive | CHO-K1 HTRF 40
COCc1[nH]nc2c1C(c1ccc(C)cc1)N(c1ccc(OC)cc1)C2=O (configuration not stated)	none (no result: GPR7 antagonist, OX1R antag-1, OX1R antag-2, CHO parental Ca)
N/C(=N\OC(=O)c1cccc([N+](=O)[O-])c1)c1ccccn1	OX1R antag-2 97 | OX1R HTRF conf inactive | CHO-K1 HTRF 38
CS(=O)(=O)c1ccc(S(=O)(=O)NCC2CCN(C(=O)C(=O)c3cc4ccccc4o3)CC2)cc1	none (no result: GPR7 antagonist, OX1R antag-1, OX1R antag-2, CHO parental Ca)
O=C1CCCC(O)=C1N=Nc1ccc(C(=O)O)cc1	OX1R antag-2 86 | OX1R HTRF conf 72 | CHO-K1 HTRF 64
CS(=O)(=O)c1ccccc1C(=O)Nc1ccc(-c2nc3ccccc3[nH]2)cc1	none
NC(=O)c1c(N)[nH]c(C(=O)c2ccccc2)c1-c1ccc(Br)cc1	none (no result: GPR7 antagonist, OX1R antag-1, OX1R antag-2, CHO parental Ca)
Clc1cccc(Cl)c1/C=N\Nc1nccs1	none
CCN(CC)c1ccc(NC(=O)c2cc3ccccc3o2)c(C)c1	OX1R antag-2 80 | OX1R HTRF conf 59 | CHO-K1 HTRF inactive
CCC1=Nc2ccccc2-c2nnc(SC)nc2O1	OX1R antag-2 197 | OX1R HTRF conf 68 | CHO-K1 HTRF 95
COC(=O)C1=C(C)N(Cc2ccc(Cl)cc2)C(=S)NC1c1cccc(F)c1 (configuration not stated)	none (no result: GPR7 antagonist, OX1R antag-1, OX1R antag-2, CHO parental Ca)
C=CCc1cc(/C=C/c2nc(O)c([N+](=O)[O-])c(=O)[nH]2)cc(OC)c1O	none
CC(C)OCCCNC(=O)c1ccc2c(c1)S(=O)(=O)c1ccccc1C2=O	OX1R antag-2 85 | OX1R HTRF conf inactive | CHO-K1 HTRF 41
CN1CCN(C(=O)Nc2ccccc2)CC1	OX1R antag-2 92 | OX1R HTRF conf inactive | CHO-K1 HTRF inactive
COCCNC(=O)c1ccc2c(c1)S(=O)(=O)c1ccccc1C2=O	OX1R antag-2 86 (no result: GPR7 antagonist) | OX1R HTRF conf inactive | CHO-K1 HTRF 84
C[C@@H](c1ccccc1)N1C[C@H](COCc2ccccc2)Oc2cc(N3CCC[C@@H]3CO)ccc2S1(=O)=O	none (no result: GPR7 antagonist, OX1R antag-1, OX1R antag-2, CHO parental Ca)
Cc1noc(C)c1S(=O)(=O)NC(=O)C1(C)CCN1C(=O)C1(c2ccc(Cl)cc2)CCC1 (configuration not stated)	none (no result: GPR7 antagonist, OX1R antag-1, OX1R antag-2, CHO parental Ca)
COc1ccc(CNCCC(c2ccc(OC(C)C)cc2)C(C)C)cc1OC (configuration not stated)	none
COc1cccc(OCc2cc(C(=O)NCc3ccccn3)no2)c1	none
CC1(C(=O)Nc2ccc3c(c2)OCO3)CCN1C(=O)CC1CC1 (configuration not stated)	none (no result: GPR7 antagonist, OX1R antag-1, OX1R antag-2, CHO parental Ca)
CC1CC(=O)NN=C1c1ccc(N)c([N+](=O)[O-])c1 (configuration not stated)	OX1R antag-2 83 | OX1R HTRF conf inactive | CHO-K1 HTRF 29
CCN(CCCNC(=O)C1CCN(S(=O)(=O)c2cccc3nonc23)CC1)Cc1ccccc1	OX1R antag-2 92 | OX1R HTRF conf inactive | CHO-K1 HTRF 44
COc1ccccc1OCC(=O)Nc1ccc(S(=O)(=O)N2CCCCCC2)cc1	none
COc1ccc(-c2cc(C(F)(F)F)n3ncc(C(=O)O)c3n2)cc1OC	OX1R antag-2 82 | OX1R HTRF conf inactive | CHO-K1 HTRF 55
N#CC(C#N)=C1NC2(CCCC2)Cc2ccccc21	none
Cc1nc2c(C(=O)NCc3ccccc3Cl)c[nH]n2c(=O)c1Cl	none
CCOCC(=O)N1CCN(c2ccc([N+](=O)[O-])cc2)CC1	OX1R antag-2 83 | OX1R HTRF conf inactive | CHO-K1 HTRF 29
Cc1cc(NCc2ccccn2)nc2ccccc12	none
O=C(CCS(=O)(=O)c1cccc2nonc12)N1CCN(c2ccc(F)cc2)CC1	OX1R antag-2 97 | OX1R HTRF conf inactive | CHO-K1 HTRF 24
O=C(/C=C/c1ccc(Cl)c([N+](=O)[O-])c1)Nc1ccc(NC(=O)c2ccco2)cc1	none (no result: OX1R antag-1, OX1R antag-2, CHO parental Ca)
CC(=O)c1ccc(OCC(=O)Nc2c(C)nn(-c3ccccc3)c2C)cc1	OX1R antag-2 91 (no result: GPR7 antagonist) | OX1R HTRF conf inactive | CHO-K1 HTRF inactive
CCOCCCNc1nc2nc3ccc(C)cn3c(=O)c2cc1C(=O)NCC1CCCO1 (configuration not stated)	OX1R antag-2 112 | OX1R HTRF conf inactive | CHO-K1 HTRF 78
CCc1nc2ccc(C(=O)NCc3cccs3)cn2c1N(CCC(C)C)CCN(C)C	none (no result: GPR7 antagonist, OX1R antag-1, OX1R antag-2, CHO parental Ca)
Cc1cccn2c(=O)c3cc(C(=O)NC(C)C)c(=N)n(Cc4ccncc4)c3nc12	OX1R antag-2 84 | OX1R HTRF conf inactive | CHO-K1 HTRF 57
Cc1cc(C)c(NC(=O)CSc2nnc(-c3ccco3)n2N)c(C)c1	none
COc1ccccc1NC(=O)N1CCN(c2cccc(C(F)(F)F)c2)CC1	none
CCCCn1c(N)c(N(CC)C(=O)c2ccc3c(c2)S(=O)(=O)c2ccccc2C3=O)c(=O)[nH]c1=O	OX1R antag-2 85 | OX1R HTRF conf inactive | CHO-K1 HTRF 18
